Experimental findings from ChEMBL document CHEMBL1146223, “Synthesis, monoamine transporter binding, properties, and functional monoamine uptake activity of 3beta-[4-methylphenyl and 4-chlorophenyl]-2 beta-[5-(substituted phenyl)thiazol-2-yl]tropanes” (J Med Chem, 2007) are described below.

A value given as a limit tells only on which side of the number the result lay.

Assay [1] has as its target Sodium-dependent dopamine transporter (Rattus norvegicus, UniProt P23977). The assay is described as follows: Displacement of [3H]WIN-35428 from DAT in Sprague-Dawley rat brain. Type of assay: tissue-based. Put shortly: (§1)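 Male Sprague-Dawley rats (200-250 g); striata, midbrain or frontal cortex tissue used for competition binding. Final radioligand concentrations were 0.5 nM for DAT, 0.2 nM [³H]paroxetine for SERT and 0.5 nM [³H]nisoxetine for NET.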
(In general: In a radioligand displacement assay an active substance lowers the binding of a labelled ligand.)

The target of assay [2] is Sodium-dependent serotonin transporter (Rattus norvegicus, UniProt P31652). The assay is described as follows: Displacement of [3H]paroxetine from SERT in Sprague-Dawley rat brain. Type of assay: tissue-based. Summed up: as §1
Sequence of Sodium-dependent serotonin transporter (Rattus norvegicus, UniProt P31652) (P31652 whole entry): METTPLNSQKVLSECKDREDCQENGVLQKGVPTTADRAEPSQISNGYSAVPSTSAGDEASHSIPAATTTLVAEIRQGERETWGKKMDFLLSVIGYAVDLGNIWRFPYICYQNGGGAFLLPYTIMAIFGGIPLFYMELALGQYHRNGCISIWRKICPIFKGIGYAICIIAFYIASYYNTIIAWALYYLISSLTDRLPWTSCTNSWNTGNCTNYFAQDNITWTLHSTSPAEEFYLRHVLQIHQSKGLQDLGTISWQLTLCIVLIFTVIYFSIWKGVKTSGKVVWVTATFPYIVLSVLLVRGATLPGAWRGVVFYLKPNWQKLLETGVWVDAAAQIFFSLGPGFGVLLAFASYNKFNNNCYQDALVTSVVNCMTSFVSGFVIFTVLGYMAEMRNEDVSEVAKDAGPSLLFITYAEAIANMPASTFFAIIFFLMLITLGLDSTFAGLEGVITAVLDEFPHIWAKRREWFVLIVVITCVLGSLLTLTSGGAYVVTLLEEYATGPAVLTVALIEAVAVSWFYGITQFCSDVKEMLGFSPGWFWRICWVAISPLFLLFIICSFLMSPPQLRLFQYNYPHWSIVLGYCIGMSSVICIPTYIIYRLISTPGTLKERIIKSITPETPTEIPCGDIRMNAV
Assay [3] deals with Norepinephrine transporter (Rattus norvegicus, UniProt Q9WTR4). In words: Displacement of [3H]nisoxetine from NET in Sprague-Dawley rat brain. Type of assay: tissue-based. Put shortly: as §1
Sequence of Norepinephrine transporter (Q9WTR4 whole entry): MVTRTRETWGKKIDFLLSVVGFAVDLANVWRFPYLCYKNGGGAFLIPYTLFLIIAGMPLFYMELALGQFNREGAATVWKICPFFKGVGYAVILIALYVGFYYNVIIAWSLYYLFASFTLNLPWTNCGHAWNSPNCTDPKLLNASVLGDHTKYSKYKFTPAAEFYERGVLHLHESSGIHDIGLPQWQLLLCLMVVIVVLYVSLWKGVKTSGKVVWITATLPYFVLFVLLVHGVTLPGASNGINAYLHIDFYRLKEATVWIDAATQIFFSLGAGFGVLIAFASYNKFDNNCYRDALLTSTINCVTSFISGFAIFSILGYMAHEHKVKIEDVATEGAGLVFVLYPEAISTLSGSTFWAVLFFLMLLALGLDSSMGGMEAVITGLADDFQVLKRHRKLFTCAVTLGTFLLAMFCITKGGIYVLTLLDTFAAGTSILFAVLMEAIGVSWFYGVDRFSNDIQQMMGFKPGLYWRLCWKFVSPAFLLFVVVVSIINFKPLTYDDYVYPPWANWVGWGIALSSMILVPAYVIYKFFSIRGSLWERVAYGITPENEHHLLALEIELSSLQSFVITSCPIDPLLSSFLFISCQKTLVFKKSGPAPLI
In assay [4] the target is Sodium-dependent dopamine transporter (Homo sapiens, UniProt Q01959). In words: Displacement of [125I]RTI-55 from human DAT expressed in HEK cells after 90 mins. Type of assay: cell-based, HEK293. Summed up: (§2)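 Competition binding on human DAT or SERT stably expressed in HEK293 cells, using the nonselective radioligand [¹²⁵I]RTI-55.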
Sequence of Sodium-dependent dopamine transporter (Homo sapiens, UniProt Q01959) (Q01959 whole entry): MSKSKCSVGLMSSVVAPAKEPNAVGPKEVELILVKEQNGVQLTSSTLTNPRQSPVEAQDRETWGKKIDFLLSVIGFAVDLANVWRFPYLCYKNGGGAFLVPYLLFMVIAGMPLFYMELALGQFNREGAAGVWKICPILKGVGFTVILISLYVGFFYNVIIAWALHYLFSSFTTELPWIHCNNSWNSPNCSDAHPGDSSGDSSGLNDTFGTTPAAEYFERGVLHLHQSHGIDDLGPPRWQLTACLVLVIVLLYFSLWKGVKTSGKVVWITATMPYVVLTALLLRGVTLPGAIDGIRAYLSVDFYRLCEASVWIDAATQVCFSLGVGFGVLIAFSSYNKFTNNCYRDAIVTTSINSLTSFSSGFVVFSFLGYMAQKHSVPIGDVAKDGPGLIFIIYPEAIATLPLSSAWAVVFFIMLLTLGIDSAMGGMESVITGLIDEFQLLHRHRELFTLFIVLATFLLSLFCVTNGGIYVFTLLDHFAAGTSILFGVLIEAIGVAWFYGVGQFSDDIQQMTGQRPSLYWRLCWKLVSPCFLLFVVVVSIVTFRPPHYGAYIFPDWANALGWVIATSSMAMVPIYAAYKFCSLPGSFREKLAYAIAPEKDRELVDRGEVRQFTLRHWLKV
In assay [5] the target is T1, Sodium-dependent serotonin transporter (Homo sapiens, UniProt P31645). The assay is described as follows: Displacement of [125I]RTI-55 from human SERT expressed in HEK cells after 90 mins. Type of assay: cell-based, HEK293. Put shortly:
as §2

Assay [6] has as its target T1, Sodium-dependent serotonin transporter. The assay is described as follows: Inhibition of human SERT in HEK cells assessed as [3H]serotonin reuptake. Type of assay: functional, cell-based, HEK293. Summed up: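 Human SERT stably expressed in HEK293 cells; the compound's block of radiolabelled serotonin reuptake was measured in these cells.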
Assay [7] has as its target T2, Sodium-dependent noradrenaline transporter (Homo sapiens, UniProt P23975). The assay is described as follows: Displacement of [125I]RTI-55 from human NET expressed in HEK cells after 90 mins. Type of assay: cell-based, HEK293.
The target of assay [8] is T2, Sodium-dependent noradrenaline transporter. The assay is described as follows: Inhibition of human NET in HEK cells assessed as [3H]norepinephrine reuptake. Type of assay: functional, cell-based, HEK293.

T2 sequence (P23975 whole entry): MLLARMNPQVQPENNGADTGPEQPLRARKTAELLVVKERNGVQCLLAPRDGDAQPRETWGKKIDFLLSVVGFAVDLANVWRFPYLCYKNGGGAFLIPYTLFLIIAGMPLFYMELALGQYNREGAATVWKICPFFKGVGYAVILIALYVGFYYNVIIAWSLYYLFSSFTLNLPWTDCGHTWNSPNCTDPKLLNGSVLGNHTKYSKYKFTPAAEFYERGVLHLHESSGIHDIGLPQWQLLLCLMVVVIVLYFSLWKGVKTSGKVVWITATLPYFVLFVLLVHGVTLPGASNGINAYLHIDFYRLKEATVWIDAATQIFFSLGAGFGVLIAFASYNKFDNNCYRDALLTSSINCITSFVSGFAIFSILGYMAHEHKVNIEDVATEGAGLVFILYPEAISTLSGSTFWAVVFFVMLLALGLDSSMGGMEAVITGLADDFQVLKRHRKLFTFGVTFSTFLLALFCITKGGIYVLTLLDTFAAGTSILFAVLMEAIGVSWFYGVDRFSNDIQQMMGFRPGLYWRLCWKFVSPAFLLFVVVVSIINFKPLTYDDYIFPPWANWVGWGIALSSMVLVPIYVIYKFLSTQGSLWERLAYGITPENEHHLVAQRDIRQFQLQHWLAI
Sequence of Sodium-dependent dopamine transporter (Rattus norvegicus, UniProt P23977) (P23977 whole entry): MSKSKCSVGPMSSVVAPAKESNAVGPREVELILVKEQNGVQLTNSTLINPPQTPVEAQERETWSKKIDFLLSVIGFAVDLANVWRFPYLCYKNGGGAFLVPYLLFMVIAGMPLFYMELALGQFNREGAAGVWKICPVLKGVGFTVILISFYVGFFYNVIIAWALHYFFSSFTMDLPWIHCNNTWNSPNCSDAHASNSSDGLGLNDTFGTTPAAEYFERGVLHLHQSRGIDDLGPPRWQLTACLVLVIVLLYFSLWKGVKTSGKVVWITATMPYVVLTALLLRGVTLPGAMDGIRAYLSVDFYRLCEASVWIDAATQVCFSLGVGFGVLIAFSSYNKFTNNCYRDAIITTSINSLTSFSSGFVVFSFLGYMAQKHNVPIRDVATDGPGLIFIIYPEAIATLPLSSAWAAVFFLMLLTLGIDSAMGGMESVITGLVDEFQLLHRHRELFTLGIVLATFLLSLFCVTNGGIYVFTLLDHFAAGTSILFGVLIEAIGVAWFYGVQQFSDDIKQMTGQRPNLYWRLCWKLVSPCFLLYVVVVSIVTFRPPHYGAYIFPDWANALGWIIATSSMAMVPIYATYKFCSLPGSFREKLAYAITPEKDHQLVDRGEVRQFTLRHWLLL
T1 sequence (P31645 whole entry): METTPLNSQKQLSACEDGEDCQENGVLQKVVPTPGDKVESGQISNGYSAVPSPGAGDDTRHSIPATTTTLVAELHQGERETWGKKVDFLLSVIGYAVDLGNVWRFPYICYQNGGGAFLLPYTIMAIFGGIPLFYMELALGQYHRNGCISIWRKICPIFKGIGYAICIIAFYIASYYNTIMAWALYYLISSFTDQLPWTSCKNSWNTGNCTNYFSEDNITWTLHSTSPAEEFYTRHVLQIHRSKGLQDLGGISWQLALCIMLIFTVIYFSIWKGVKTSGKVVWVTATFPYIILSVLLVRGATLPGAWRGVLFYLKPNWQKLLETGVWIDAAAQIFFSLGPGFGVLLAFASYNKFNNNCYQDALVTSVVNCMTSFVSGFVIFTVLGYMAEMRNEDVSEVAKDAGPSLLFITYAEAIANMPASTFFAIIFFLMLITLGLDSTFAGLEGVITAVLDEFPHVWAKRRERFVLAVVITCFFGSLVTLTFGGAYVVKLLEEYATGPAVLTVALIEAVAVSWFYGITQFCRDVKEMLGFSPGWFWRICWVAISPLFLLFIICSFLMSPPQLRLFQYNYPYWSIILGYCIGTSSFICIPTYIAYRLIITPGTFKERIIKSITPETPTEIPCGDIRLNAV

Usually IC50 stands for the concentration that gives 50% inhibition. Broadly, the Ki is the equilibrium dissociation constant of an inhibitor or competing ligand from its target. A higher Ki goes with a looser hold on the target. `COc1ccc(-c2cnc([C@H]3[C@@H](c4ccc(C)cc4)C[C@@H]4CC[C@H]3N4C)s2)cc1OC`: the IC50 in assay [1] is 83 nM; in assay [6] it was above 10000 nM. Moreover, the Ki in assay [2] is above 2000 nM; in assay [3], above 2000 nM; in assay [4] it was 529 nM; in assay [5], 7710 nM.
Regarding `COc1ccc(-c2cnc([C@H]3[C@@H](c4ccc(C)cc4)C[C@@H]4CC[C@H]3N4C)s2)cc1`, the half-inhibitory concentration (IC50) in assay [1] was determined as 15 nM; in assay [6] it was 6800 nM; in assay [8] it was 1810 nM. Further, the Ki in assay [2] is above 2000 nM; in assay [3], above 2000 nM; in assay [4] it was 53 nM; in assay [5] it was 3670 nM; in assay [7], 3630 nM.
Consider `Cc1ccc([C@H]2C[C@@H]3CC[C@H]([C@H]2c2ncc(-c4cccc([N+](=O)[O-])c4)s2)N3C)cc1`, for which the half-maximal inhibitory concentration (IC50) was found to be 4 nM in assay [1] and 2380 nM in assay [6]. Besides, the Ki in assay [2] was 10000 nM; in assay [3] it was above 2000 nM; in assay [4] it was 14 nM; in assay [5] it was 580 nM.
`CN1[C@H]2CC[C@@H]1[C@@H](c1ncc(-c3ccccc3)s1)[C@@H](c1ccc(Cl)cc1)C2`: the 50% inhibitory concentration (IC50) was determined as 5.7 nM in assay [1], 2710 nM in assay [6] and 750 nM in assay [8]. Besides, the Ki in assay [2] is above 2000 nM; in assay [3], 8560 nM; in assay [4], 18 nM; in assay [5], 2670 nM; in assay [7], 1840 nM.
As for `CN1[C@H]2CC[C@@H]1[C@@H](c1ncc(-c3ccc(Cl)cc3)s1)[C@@H](c1ccc(Cl)cc1)C2`, the IC50 in assay [1] was 20 nM; in assay [6], 4400 nM. In addition, the Ki in assay [2] is 903 nM; in assay [3] it was above 2000 nM; in assay [4], 28 nM; in assay [5], 2390 nM.
`CN1[C@H]2CC[C@@H]1[C@@H](c1ncc(-c3cccc(Br)c3)s1)[C@@H](c1ccc(Cl)cc1)C2`: the IC50 in assay [1] was found to be 18 nM; in assay [6], 4000 nM. For the same compound, the Ki in assay [2] was 280 nM; in assay [3], above 2000 nM; in assay [4], 39 nM; in assay [5], 1500 nM.
With `CN1[C@H]2CC[C@@H]1[C@@H](c1ncc(-c3ccc([N+](=O)[O-])cc3)s1)[C@@H](c1ccc(Cl)cc1)C2`, the 50% inhibitory concentration (IC50) in assay [1] came out at 20 nM; in assay [6] it was 3600 nM. The Ki in assay [2] is 980 nM; in assay [3], above 2000 nM; in assay [4] it was 6.1 nM; in assay [5] it was 1820 nM.
As for `COc1ccc(-c2cnc([C@H]3[C@@H](c4ccc(Cl)cc4)C[C@@H]4CC[C@H]3N4C)s2)cc1`, the half-maximal inhibitory concentration (IC50) is 14 nM in assay [1] and 6700 nM in assay [6]. Moreover, the inhibition constant (Ki) in assay [2] was 800 nM; in assay [3], above 2000 nM; in assay [4], 8.6 nM; in assay [5], 5200 nM.
Take `Cc1ccc([C@H]2C[C@@H]3CC[C@H]([C@H]2c2ncc(-c4ccc(Cl)cc4)s2)N3C)cc1`: the IC50 in assay [1] is 22 nM; in assay [6] it was 377 nM. In addition, the inhibition constant (Ki) in assay [2] is 1110 nM; in assay [3], above 2000 nM; in assay [4] it was 212 nM; in assay [5], 1320 nM.
For the compound `Cc1ccc([C@H]2C[C@@H]3CC[C@H]([C@H]2c2ncc(-c4ccc([N+](=O)[O-])cc4)s2)N3C)cc1`, the IC50 was determined as 41 nM in assay [1] and 3170 nM in assay [6]. Also, the Ki in assay [2] was 1690 nM; in assay [3], above 2000 nM; in assay [4], 140 nM; in assay [5], 1640 nM.
`Cc1ccc([C@H]2C[C@@H]3CC[C@H]([C@H]2c2ncc(-c4ccc(F)cc4)s2)N3C)cc1`: the IC50 in assay [1] worked out at 12 nM; in assay [6], 3200 nM. Besides, the Ki was 2240 nM in assay [2], above 2000 nM in assay [3], 61 nM in assay [4] and 1720 nM in assay [5].
As for `Cc1ccc([C@H]2C[C@@H]3CC[C@H]([C@H]2c2ncc(-c4ccc(Br)cc4)s2)N3C)cc1`, the values for the Ki in assay [4] and in assay [5] were 130 nM and 1870 nM, respectively. For the same compound, the half-inhibitory concentration (IC50) in assay [6] is 1840 nM.
Consider `Cc1ccc([C@H]2C[C@@H]3CC[C@H]([C@H]2c2ncc(-c4ccc(Cl)c(Cl)c4)s2)N3C)cc1`, for which the concentration for half-maximal inhibition (IC50) in assay [1] was found to be 102 nM; in assay [6], 4400 nM; in assay [8] it was 4000 nM. Further, the Ki in assay [2] is 190 nM; in assay [3], above 2000 nM; in assay [4] it was 105 nM; in assay [5] it was 2940 nM; in assay [7], above 6100 nM.
Consider `CN1[C@H]2CC[C@@H]1[C@@H](c1ncc(-c3ccc(Cl)c(Cl)c3)s1)[C@@H](c1ccc(Cl)cc1)C2`, for which the half-maximal inhibitory concentration (IC50) was found to be 440 nM in assay [1] and 5300 nM in assay [6]. Further, the Ki in assay [2] is 380 nM; in assay [3] it was above 2000 nM; in assay [4] it was 66 nM; in assay [5], 2710 nM.
For `CN1[C@H]2CC[C@@H]1[C@@H](c1ncc(-c3ccc(Br)cc3)s1)[C@@H](c1ccc(Cl)cc1)C2`, the results for the inhibition constant Ki in assay [2], in assay [3] and in assay [5] were 840 nM, above 2000 nM and 5700 nM, respectively. Besides, the 50% inhibitory concentration (IC50) in assay [6] came to 8220 nM.
With `CN1[C@H]2CC[C@@H]1[C@@H](c1ncc(-c3cccc([N+](=O)[O-])c3)s1)[C@@H](c1ccc(Cl)cc1)C2`, the half-maximal inhibitory concentration (IC50) in assay [1] stood at 5 nM; in assay [6], 1610 nM. Moreover, the inhibition constant (Ki) in assay [2] was 301 nM; in assay [3], above 2000 nM; in assay [4], 7.7 nM; in assay [5] it was 740 nM.
Turning to `COc1ccc(-c2cnc([C@H]3[C@@H](c4ccc(Cl)cc4)C[C@@H]4CC[C@H]3N4C)s2)cc1OC`, the IC50 in assay [1] is 65 nM; in assay [6], above 6800 nM. Also, the Ki was 1510 nM in assay [2], above 2000 nM in assay [3], 234 nM in assay [4] and 3590 nM in assay [5].
For the compound `CN1[C@H]2CC[C@@H]1[C@@H](c1ncc(-c3ccc(F)cc3)s1)[C@@H](c1ccc(Cl)cc1)C2`, the IC50 was 6 nM in assay [1] and 1010 nM in assay [6]. In addition, the Ki in assay [2] is 371 nM; in assay [3], above 2000 nM; in assay [4], 12 nM; in assay [5], 653 nM.
With `Cc1ccc([C@H]2C[C@@H]3CC[C@H]([C@H]2c2ncc(-c4cccc(Br)c4)s2)N3C)cc1`, the concentration for half-maximal inhibition (IC50) came out at 10 nM in assay [1] and 3860 nM in assay [6]. The Ki was 312 nM in assay [2], above 2000 nM in assay [3], 12 nM in assay [4] and 870 nM in assay [5].
With `COC(=O)[C@H]1[C@@H](c2ccccc2)C[C@@H]2CC[C@H]1N2C` [TROPARIL], the half-inhibitory concentration (IC50) in assay [1] turned out to be 23 nM. Besides, the Ki in assay [3] came out at 920 nM.
